In ChEMBL document CHEMBL4428066, “Small Molecule Reversible Inhibitors of Bruton's Tyrosine Kinase (BTK): Structure-Activity Relationships Leading to the Identification of 7-(2-Hydroxypropan-2-yl)-4-[2-methyl-3-(4-oxo-3,4-dihydroquinazolin-3-yl)phenyl]-9H-carbazole-1-carboxamide (BMS-935177)” (J Med Chem, 2016):
Values after ≈ are worked out from the molar mass of the structure shown. Active and inactive are the calls of the source. No cut-off for these calls is given here.

Tests used:
[1] = target: Tyrosine-protein kinase JAK2 (Homo sapiens, UniProt O60674); assay: Inhibition of partial length human JAK2 expressed in bacterial system
[2] = Cmax in Balb/C mouse at 10 mg/kg, po; assay type: ADME, organism-based; set-up: dose 10 mg/kg, route oral; details: in vivo
Method in brief: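 Male Balb/C mice dosed orally once at 10 mg/kg in PEG300/TPGS/ethanol (90/5/5 v/v/v).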

[3] = target: Tyrosine-protein kinase ITK/TSK (Homo sapiens, UniProt Q08881); assay: Inhibition of partial length human ITK expressed in bacterial system
[4] = target: Tyrosine-protein kinase TXK (Homo sapiens, UniProt P42681); assay: Inhibition of partial length human TXK expressed in bacterial system
[5] = target: Tyrosine-protein kinase Blk (Homo sapiens, UniProt P51451); assay: Inhibition of BLK (unknown origin) expressed in bacterial system
[6] = target: High affinity nerve growth factor receptor (Homo sapiens, UniProt P04629); assay: Inhibition of partial length human TRKA expressed in mammalian system
[7] = target: BDNF/NT-3 growth factors receptor (Homo sapiens, UniProt Q16620); assay: Inhibition of partial length human TRKB expressed in mammalian system
[8] = target: Tyrosine-protein kinase Lyn (Homo sapiens, UniProt P07948); assay: Inhibition of partial length human LYN expressed in bacterial system
[9] = target: Proto-oncogene tyrosine-protein kinase Src (Homo sapiens, UniProt P12931); assay: Inhibition of partial length human SRC expressed in bacterial system
[10] = Protein binding in mouse serum; assay type: ADME, cell-free; details: read-out: PB
Cytochrome P450 1A2 = Cytochrome P450 1A2 (Homo sapiens, UniProt P05177); assay: Inhibition of human liver microsomes CYP1A2 after 30 mins in presence of NADPH; assay type: ADME
Cytochrome P450 2C9 = Cytochrome P450 2C9 (Homo sapiens, UniProt P11712); assay: Inhibition of human liver microsomes CYP2C9 after 30 mins in presence of NADPH; assay type: ADME
[11] = Solubility of the compound in fasted state simulated intestinal fluid; assay type: physicochemical
[12] = Permeability of the compound at pH 5.5 by PAMPA; assay type: ADME; details: read-out: permeability
[13] = Permeability of the compound at pH 7.4 by PAMPA; assay type: ADME; details: read-out: permeability
[14] = Passive permeability from basolateral to apical side in human Caco2 cells; assay type: ADME, cell-based; details: Caco-2, read-out: permeability
Mus musculus [15] = assay: Decrease in anti-KLH IgM titers in chronic Balb/C mouse KLH antibody response model at 5 to 45 mg/kg, po qd administered through oral gavage after 14 days by ELISA; assay type: functional, organism-based
Method in brief: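 Chronic KLH challenge model in mice with compound given by mouth. Anti-KLH IgM appears in the first week after challenge. Switching to IgG anti-KLH is evident by day 14.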

Mus musculus [16] = assay: Time required for plasma concentration to reach above in vitro BCR-stimulated CD69 expression IC50 in Balb/C mouse KLH antibody response model at 5 to 45 mg/kg, po qd for 14 days; assay type: ADME, organism-based; details: in vivo, 336 h
Mus musculus [17] = assay: Antiarthritic activity in DBA/1 mouse model of collagen-induced arthritis inflammation assessed reduction in disease severity at 10 mg/kg, po dosing daily starting on day of primary immunization; assay type: functional; set-up: scale not given: the % may be the effect or the level left
Mus musculus [18] = assay: Time required for plasma concentration to reach above in vitro BCR/IgM/IgG-stimulated CD69 expression mouse whole blood IC50 in DBA/1 mouse CIA model at 10 mg/kg administered daily through oral gavage starting on day of primary immunization; assay type: ADME, organism-based; details: in vivo
Mus musculus [19] = assay: Antiarthritic activity in DBA/1 mouse model of collagen-induced arthritis inflammation assessed reduction in disease severity at 20 to 30 mg/kg, po dosing daily starting on day of primary immunization; assay type: functional; set-up: scale not given: the % may be the effect or the level left
Mus musculus [20] = assay: Time required for plasma concentration to reach above in vitro BCR/IgM/IgG-stimulated CD69 expression mouse whole blood IC50 in DBA/1 mouse CIA model at 20 mg/kg administered daily through oral gavage starting on day of primary immunization; assay type: ADME, organism-based; details: in vivo
Mus musculus [21] = assay: Antiarthritic activity in DBA/1 mouse model of collagen-induced arthritis inflammation assessed as inhibition of bone resorption end points dosed daily and orally beginning on day of primary immunization by micro-CT analysis; assay type: functional, organism-based
Mus musculus [22] = assay: Antiarthritic activity in DBA/1 mouse model of collagen-induced arthritis inflammation assessed as protection against pitting dosed daily and orally beginning on day of primary immunization by microcomputed tomography imaging analysis; assay type: functional, organism-based
Mus musculus [23] = assay: Antiarthritic activity in DBA/1 mouse model of collagen-induced arthritis inflammation assessed as protection against woven porous bones dosed daily and orally beginning on day of primary immunization by microcomputed tomography imaging analysis; assay type: functional, organism-based
Mus musculus [24] = assay: Antiarthritic activity in DBA/1 mouse model of collagen-induced arthritis inflammation assessed as presence of smooth bone surface at 20 mg/kg, po dosed daily beginning on day of primary immunization by microcomputed tomography imaging analysis; assay type: functional, organism-based
Mus musculus [25] = assay: Antiarthritic activity in Balb/C mouse model of anti-collagen antibody-induced arthritis assessed as reduction in paw clinical scores at dosed orally daily for 3 days followed by LPS challenge; assay type: functional, organism-based
[26] = Tmax in mouse plasma at 5 mg/kg, administered through oral gavage after 0.25 to 24 hrs by LC/MS/MS analysis; assay type: ADME, organism-based
[27] = Half life in mouse plasma at 2 mg/kg, iv through bolus administration after 0.05 to 24 hrs by LC/MS/MS analysis; assay type: ADME, organism-based
[28] = Plasma clearance in mouse at 2 mg/kg, iv through bolus administration after 0.05 to 24 hrs by LC/MS/MS analysis; assay type: ADME, organism-based
[29] = Volume of distribution in steady state in mouse at 2 mg/kg, iv through bolus administration after 0.05 to 24 hrs by LC/MS/MS analysis; assay type: ADME, organism-based; details: in vivo, read-out: Vdss
[30] = Tmax in Sprague-Dawley rat plasma at 5 mg/kg, administered through oral gavage by LC/MS/MS analysis; assay type: ADME, organism-based
[31] = AUC in Sprague-Dawley rat plasma at 5 mg/kg, administered through oral gavage by LC/MS/MS analysis; assay type: ADME, organism-based
[32] = Plasma clearance in Sprague-Dawley rat at 2 mg/kg, iv through bolus administration by LC/MS/MS analysis; assay type: ADME, organism-based
[33] = Oral bioavailability in Sprague-Dawley rat at 5 mg/kg by LC/MS/MS analysis; assay type: ADME, organism-based; details: in vivo
[34] = Tmax in Beagle dog plasma at 2 mg/kg, administered through oral gavage after 0.25 to 48 hrs by LC/MS/MS analysis; assay type: ADME, organism-based, Canis lupus familiaris
[35] = AUC in Beagle dog plasma at 2 mg/kg, administered through oral gavage after 0.25 to 48 hrs by LC/MS/MS analysis; assay type: ADME, organism-based, Canis lupus familiaris; set-up: time 0.25-48 hr, dose 2 mg/kg, route oral
[36] = Half life in Beagle dog plasma at 2 mg/kg, iv through bolus administration after 0.167 to 48 hrs by LC/MS/MS analysis; assay type: ADME, organism-based, Canis lupus familiaris
[37] = Oral bioavailability in cynomolgus monkey at 2 mg/kg after 0.25 to 48 hrs by LC/MS/MS analysis; assay type: ADME, organism-based, Macaca fascicularis; details: in vivo
Mus musculus [38] = assay: Antiarthritic activity in DBA/1 mouse model of collagen-induced arthritis inflammation assessed reduction in incidence of clinically evident disease dosed daily and orally beginning on day of primary immunization; assay type: functional, organism-based
Mus musculus [39] = assay: Antiarthritic activity in DBA/1 mouse model of collagen-induced arthritis inflammation assessed as protection against fusion of small bones dosed daily and orally beginning on day of primary immunization by microcomputed tomography imaging analysis; assay type: functional, organism-based

Sequence of Cytochrome P450 1A2 (P05177 whole entry): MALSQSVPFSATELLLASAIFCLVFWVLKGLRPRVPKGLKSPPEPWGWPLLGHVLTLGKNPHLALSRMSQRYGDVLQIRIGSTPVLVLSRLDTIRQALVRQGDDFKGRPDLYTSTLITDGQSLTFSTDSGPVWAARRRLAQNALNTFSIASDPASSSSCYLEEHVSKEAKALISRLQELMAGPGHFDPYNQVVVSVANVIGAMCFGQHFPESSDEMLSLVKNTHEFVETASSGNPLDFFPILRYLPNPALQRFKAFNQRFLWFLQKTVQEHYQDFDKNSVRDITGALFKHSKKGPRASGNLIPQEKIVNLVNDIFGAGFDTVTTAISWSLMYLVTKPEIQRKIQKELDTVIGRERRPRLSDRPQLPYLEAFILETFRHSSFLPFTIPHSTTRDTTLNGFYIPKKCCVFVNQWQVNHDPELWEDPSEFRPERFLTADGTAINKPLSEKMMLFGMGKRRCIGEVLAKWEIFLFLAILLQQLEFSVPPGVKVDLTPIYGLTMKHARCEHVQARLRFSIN
Sequence of BDNF/NT-3 growth factors receptor (Q16620 whole entry): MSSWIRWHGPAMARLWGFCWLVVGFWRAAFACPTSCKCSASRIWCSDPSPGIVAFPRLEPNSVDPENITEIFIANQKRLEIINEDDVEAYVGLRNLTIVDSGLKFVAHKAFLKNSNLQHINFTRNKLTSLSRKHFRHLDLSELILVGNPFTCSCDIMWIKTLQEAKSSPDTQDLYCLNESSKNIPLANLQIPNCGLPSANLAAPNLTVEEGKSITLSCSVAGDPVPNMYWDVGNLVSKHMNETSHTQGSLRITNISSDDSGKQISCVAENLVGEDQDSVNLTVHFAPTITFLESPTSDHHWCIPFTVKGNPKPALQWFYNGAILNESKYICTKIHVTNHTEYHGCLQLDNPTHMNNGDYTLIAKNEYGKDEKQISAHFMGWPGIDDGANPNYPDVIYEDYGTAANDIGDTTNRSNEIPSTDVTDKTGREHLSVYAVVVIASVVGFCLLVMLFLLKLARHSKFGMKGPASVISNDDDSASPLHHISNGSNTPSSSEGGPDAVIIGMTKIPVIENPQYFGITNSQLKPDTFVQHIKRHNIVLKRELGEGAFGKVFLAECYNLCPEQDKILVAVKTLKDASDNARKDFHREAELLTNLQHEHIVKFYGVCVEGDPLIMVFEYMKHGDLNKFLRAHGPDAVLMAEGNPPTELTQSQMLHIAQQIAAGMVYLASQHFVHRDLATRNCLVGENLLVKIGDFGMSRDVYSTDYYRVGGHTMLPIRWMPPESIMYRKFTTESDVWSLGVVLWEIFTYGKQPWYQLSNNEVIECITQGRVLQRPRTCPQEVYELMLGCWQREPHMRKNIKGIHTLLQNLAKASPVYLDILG
Sequence of High affinity nerve growth factor receptor (P04629 whole entry): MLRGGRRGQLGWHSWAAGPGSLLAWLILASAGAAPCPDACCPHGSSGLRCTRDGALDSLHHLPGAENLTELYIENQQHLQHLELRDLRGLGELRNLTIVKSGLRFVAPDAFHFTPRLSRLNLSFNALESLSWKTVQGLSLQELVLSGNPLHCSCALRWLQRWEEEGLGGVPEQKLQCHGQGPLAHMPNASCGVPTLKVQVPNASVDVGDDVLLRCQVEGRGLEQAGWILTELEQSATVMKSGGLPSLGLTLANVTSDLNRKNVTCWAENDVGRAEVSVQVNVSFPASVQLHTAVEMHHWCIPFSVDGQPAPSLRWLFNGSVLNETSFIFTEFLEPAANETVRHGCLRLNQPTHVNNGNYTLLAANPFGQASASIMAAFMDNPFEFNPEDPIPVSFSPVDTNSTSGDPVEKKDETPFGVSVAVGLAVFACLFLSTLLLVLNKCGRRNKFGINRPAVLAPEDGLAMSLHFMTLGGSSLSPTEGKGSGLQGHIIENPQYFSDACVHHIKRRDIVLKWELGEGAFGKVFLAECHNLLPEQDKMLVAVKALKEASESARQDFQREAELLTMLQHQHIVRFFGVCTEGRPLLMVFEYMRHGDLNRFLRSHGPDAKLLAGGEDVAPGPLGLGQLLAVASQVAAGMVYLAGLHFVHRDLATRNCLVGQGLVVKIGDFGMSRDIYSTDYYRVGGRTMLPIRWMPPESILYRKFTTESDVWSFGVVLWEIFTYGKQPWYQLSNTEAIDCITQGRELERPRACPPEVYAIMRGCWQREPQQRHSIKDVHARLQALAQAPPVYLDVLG
Sequence of Proto-oncogene tyrosine-protein kinase Src (P12931 2-536 limits assumed): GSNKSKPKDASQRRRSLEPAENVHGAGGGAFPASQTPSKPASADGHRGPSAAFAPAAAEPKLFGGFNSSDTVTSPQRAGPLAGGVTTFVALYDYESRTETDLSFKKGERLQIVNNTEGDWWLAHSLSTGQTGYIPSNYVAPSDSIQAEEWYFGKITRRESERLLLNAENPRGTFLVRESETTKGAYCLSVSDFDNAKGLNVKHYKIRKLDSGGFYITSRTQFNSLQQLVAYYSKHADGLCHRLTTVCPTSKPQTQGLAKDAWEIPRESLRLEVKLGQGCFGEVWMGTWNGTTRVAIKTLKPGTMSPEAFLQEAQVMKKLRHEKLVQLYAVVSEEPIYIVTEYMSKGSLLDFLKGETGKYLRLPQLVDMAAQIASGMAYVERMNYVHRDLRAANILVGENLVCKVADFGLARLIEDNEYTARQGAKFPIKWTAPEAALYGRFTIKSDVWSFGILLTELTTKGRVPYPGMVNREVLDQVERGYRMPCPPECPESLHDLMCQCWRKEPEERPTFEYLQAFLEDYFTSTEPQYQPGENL
Sequence of Tyrosine-protein kinase ITK/TSK (Q08881 whole entry): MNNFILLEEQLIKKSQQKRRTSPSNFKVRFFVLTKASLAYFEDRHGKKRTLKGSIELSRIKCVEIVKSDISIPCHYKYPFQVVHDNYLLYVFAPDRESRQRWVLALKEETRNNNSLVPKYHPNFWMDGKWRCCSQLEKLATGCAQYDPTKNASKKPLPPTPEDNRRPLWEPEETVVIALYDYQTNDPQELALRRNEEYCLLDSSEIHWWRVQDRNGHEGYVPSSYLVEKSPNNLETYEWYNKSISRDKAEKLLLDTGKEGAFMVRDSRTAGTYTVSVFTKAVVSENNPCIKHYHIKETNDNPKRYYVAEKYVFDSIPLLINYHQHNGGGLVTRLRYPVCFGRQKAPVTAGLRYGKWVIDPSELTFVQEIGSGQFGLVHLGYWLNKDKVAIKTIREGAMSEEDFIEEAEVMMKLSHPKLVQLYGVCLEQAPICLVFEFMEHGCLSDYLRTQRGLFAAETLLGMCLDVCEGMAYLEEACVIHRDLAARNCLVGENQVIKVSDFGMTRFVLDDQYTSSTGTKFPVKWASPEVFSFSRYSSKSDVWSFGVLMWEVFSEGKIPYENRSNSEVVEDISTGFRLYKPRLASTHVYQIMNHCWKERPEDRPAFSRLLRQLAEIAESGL
Sequence of Tyrosine-protein kinase TXK (P42681 whole entry): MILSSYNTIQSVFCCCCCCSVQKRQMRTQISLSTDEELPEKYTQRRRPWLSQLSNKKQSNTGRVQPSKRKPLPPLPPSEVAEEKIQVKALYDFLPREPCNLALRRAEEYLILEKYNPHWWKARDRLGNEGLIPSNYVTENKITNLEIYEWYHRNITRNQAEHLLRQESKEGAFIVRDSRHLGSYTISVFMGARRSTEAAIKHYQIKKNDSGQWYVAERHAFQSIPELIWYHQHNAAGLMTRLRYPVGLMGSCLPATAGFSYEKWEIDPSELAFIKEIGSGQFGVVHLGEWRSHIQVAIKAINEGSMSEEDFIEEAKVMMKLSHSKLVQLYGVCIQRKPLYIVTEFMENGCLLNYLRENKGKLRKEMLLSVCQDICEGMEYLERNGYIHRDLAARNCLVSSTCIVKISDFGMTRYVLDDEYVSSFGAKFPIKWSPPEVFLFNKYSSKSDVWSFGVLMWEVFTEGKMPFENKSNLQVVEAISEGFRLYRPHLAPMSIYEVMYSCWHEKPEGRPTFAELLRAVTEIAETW
Sequence of Tyrosine-protein kinase Lyn (P07948 whole entry): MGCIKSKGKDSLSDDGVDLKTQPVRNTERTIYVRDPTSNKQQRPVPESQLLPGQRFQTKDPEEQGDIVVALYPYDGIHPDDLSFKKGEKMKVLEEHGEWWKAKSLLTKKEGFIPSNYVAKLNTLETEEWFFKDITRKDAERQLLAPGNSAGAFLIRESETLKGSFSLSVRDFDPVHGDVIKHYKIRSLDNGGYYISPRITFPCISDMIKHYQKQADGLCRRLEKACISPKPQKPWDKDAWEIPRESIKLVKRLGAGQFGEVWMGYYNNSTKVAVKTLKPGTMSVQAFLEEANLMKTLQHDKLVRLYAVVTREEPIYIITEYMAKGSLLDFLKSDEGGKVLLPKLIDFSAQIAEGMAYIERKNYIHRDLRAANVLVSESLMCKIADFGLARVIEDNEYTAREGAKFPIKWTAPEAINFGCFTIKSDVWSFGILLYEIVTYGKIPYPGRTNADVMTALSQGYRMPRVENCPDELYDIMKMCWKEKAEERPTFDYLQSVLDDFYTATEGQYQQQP
Sequence of Tyrosine-protein kinase Blk (P51451 whole entry): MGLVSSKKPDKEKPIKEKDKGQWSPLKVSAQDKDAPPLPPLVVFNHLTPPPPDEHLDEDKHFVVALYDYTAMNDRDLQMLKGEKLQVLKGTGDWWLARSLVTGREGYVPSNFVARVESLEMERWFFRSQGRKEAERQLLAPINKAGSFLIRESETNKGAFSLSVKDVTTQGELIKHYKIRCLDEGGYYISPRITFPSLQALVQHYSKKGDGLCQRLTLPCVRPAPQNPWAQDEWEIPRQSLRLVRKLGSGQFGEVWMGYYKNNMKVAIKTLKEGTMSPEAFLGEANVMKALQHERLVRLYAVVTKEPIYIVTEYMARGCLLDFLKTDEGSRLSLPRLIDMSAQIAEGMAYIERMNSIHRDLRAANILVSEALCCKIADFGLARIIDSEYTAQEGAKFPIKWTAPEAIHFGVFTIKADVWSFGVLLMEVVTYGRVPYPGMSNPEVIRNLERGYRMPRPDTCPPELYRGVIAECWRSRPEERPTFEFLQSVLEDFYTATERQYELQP

- IC50 [1]: 370 nM
- Cmax [2]: 8.96 µM
- IC50 [3]: 96 nM
- IC50 [4]: 180 nM
- IC50 [5]: 20 nM
- IC50 [6]: 30 nM
- IC50 [7]: 100 nM
- IC50 [8]: 160 nM
- IC50 [9]: 3190 nM
- fraction unbound [10]: 0.01
- IC50 (Cytochrome P450 1A2): > 40000 nM
- IC50 (Cytochrome P450 2C9): > 8000 nM
- solubility [11]: 6 µg/mL (≈ 11.9 µM)
- Papp [12]: 87.6 ×10⁻⁶ cm/s
- Papp [13]: 102 ×10⁻⁶ cm/s
- Papp B→A [14]: 12.2 ×10⁻⁶ cm/s
- Time (Mus musculus [16]): 5 h
- Time (Mus musculus [18]): 12 h
- Time (Mus musculus [20]): 20 h
- Tmax [26]: 3 h
- half-life [27]: 4 h
- clearance [28]: 4.9 mL/min/kg
- Vd [29]: 1.7 L/kg
- Tmax [30]: 5 h
- AUC [31]: 21.2 µM·h
- clearance [32]: 6.4 mL/min/kg
- bioavailability [33]: 84%
- Tmax [34]: 1.6 h
- AUC [35]: 14.2 µM·h
- half-life [36]: 10.4 h
- bioavailability [37]: 100%
SMILES: Cc1c(-c2ccc(C(N)=O)c3[nH]c4cc(C(C)(C)O)ccc4c23)cccc1-n1cnc2ccccc2c1=O
- Activity (Mus musculus [15]): Active
- Activity (Mus musculus [17]): 40%
- Activity (Mus musculus [19]): 85 - 90%
- Activity (Mus musculus [21]): Active
- Activity (Mus musculus [22]): Dose-dependent effect
- Activity (Mus musculus [23]): Dose-dependent effect
- Activity (Mus musculus [24]): Active
- Activity (Mus musculus [25]): Dose-dependent effect
- Activity (Mus musculus [38]): Dose-dependent effect
- Activity (Mus musculus [39]): Dose-dependent effect
